Measured values as given in ChEMBL document CHEMBL1142233, “Treatment of diabetes and atherosclerosis by inhibiting fatty-acid-binding protein aP2” (2007).
Calls of active or inactive are those of the source. The rule behind the calls is not given here.

How the values were obtained:
[1] = test system: Mus musculus; experiment: Increase in insulin-stimulated IRbeta tyrosine 1162/1163 phosphorylation in ob/ob mouse adipose tissue at 40 mg/kg/day, po relative to control; format: functional, organism-based
Summary of the method: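 Male ob/ob mice were dosed by oral gavage at 40 mg kg⁻¹ d⁻¹ or with vehicle. After 6 h food withdrawal and tribromoethanol anaesthesia, insulin (2 IU kg⁻¹) or PBS went into the portal vein. Adipose tissue was taken 3 min later, lysed and immunoblotted for IRβ pTyr1162/1163, AKT pSer473 and total proteins. Signals were quantified by densitometry.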

[2] = test system: Mus musculus; experiment: Increase in adiponectin level in ob/ob mouse plasma at 40 mg/kg/day, po after 6 weeks relative to control; format: functional, organism-based
Summary of the method: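 Plasma from male ob/ob mice after 6 weeks of daily oral gavage (started at 8 weeks), 6 h fasted, n = 6 per group. Adiponectin measured by ELISA.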

[3] = test system: Macrophage; experiment: Increase in cholesterol efflux in mouse aP2-/- macrophage cells at 25 uM relative to control; format: functional, cell-based
Summary of the method: (§1)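 Macrophages loaded 24 h in RPMI with 5% LPDS, 1 μCi ml⁻¹ ³H-cholesterol and 50 μg ml⁻¹ acLDL, ± 25 μM inhibitor. Equilibrated 24 h in 0.2% fatty-acid-free BSA ± inhibitor, then 4 h ± APOA1 20 μg ml⁻¹. Efflux = medium ³H as % of total, per mg protein; mouse lines normalized to untreated aP2+/+.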

[4] = test system: Mus musculus; experiment: Effect on free fatty acid level in 5-week old apoE-/- C57BL/6J mouse fed on western diet and 15 mg/kg/day, po drug simultaneously in 5-11 week early intervention study; format: functional
Summary of the method: (§2)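 Male Apoe−/− mice on western diet (21% fat, 0.21% cholesterol) from 4–5 weeks of age. Oral gavage for 6 weeks from age 5 or 12 weeks; vehicle 10% 1-methyl-2-pyrrolidone, 5% cremophor EL with ethanol in water. Blood taken after 6 h fast before and after treatment. Glucose by meter; insulin by ELISA; lipids and glycerol colorimetric.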

[5] = test system: Mus musculus; experiment: Effect on glycerol level in 5-week old apoE-/- C57BL/6J mouse fed on western diet and administered with 15 mg/kg/day, po drug at 12 week in 12-18 week late intervention study; format: functional; summary of the method: as §2
[6] = Reduction of Mcp1 expression mouse aP2-/-R macrophage cells (re-expression of aP2) relative to control; format: functional, cell-based
Summary of the method: (§3)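 Mouse aP2⁺/⁺ and aP2-reconstituted aP2⁻/⁻ macrophage lines were grown in RPMI with FBS or 5% LPDS, with inhibitor in DMSO or vehicle. Mcp-1, Il1β, Il6 and Tnf mRNA were measured by SYBR Green qRT-PCR (annealing at 58 °C, 50 cycles), normalized to 18s rRNA and then to untreated cells. Mean ± s.e.m.; at least triplicate.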

[7] = Decrease in MCP1 production in mouse aP2-/-R macrophage cells (re-expression of aP2) after 24 hrs; format: functional, cell-based
Summary of the method: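 Immortalized mouse macrophage lines (aP2−/−R re-expressing aP2) kept 24 h in RPMI plus 5% LPDS with inhibitor 0–25 μM in DMSO. MCP-1 in supernatant measured by ELISA and expressed relative to inhibitor-free cells of each line. At least triplicate.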

[8] = target: Apolipoprotein A-I (Homo sapiens) (UniProt P02647); experiment: Increase in APOA1-mediated cholesterol in human THP1 cells at 25 uM relative to control; format: cell-based; conditions: THP-1; summary of the method: as §1
Apolipoprotein A-I (Homo sapiens), sequence (P02647 whole entry): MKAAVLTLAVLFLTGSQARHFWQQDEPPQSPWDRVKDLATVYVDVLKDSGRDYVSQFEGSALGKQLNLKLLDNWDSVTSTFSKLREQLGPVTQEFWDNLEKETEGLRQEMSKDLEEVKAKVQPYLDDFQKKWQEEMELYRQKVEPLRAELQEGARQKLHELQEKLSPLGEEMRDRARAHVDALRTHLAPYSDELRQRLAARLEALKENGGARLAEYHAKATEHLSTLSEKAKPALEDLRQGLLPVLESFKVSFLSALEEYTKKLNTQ

[9] = test system: Mus musculus; experiment: Effect on insulin level in 5-week old apoE-/- C57BL/6J mouse fed on western diet and 15 mg/kg/day, po drug simultaneously in 5-11 week early intervention study; format: functional; summary of the method: as §2
[10] = test system: Macrophage; experiment: Reduction of IL1-beta expressed in mouse aP2+/+ macrophage cells relative to control; format: functional, cell-based; summary of the method: as §3
[11] = test system: Mus musculus; experiment: Effect on cholesterol level in 5-week old apoE -/- C57BL/6J mouse fed on western diet and 15 mg/kg/day, po drug simultaneously in 5-11 week early intervention study; format: functional; summary of the method: as §2
[12] = test system: Mus musculus; experiment: Effect on triglyceride level in 5-week old apoE-/- C57BL/6J mouse fed on western diet and 15 mg/kg/day, po drug simultaneously in 5-11 week early intervention study; format: functional; summary of the method: as §2
[13] = Reduction of TNF expression in mouse aP2+/+ macrophage cells relative to control; format: functional, cell-based; summary of the method: as §3
[14] = test system: Macrophage; experiment: Reduction in total cholesterol ester content in mouse aP2+/+ macrophage cells at 25 uM relative to control; format: functional, cell-based
[15] = test system: Mus musculus; experiment: Increase in glucose uptake in epididymal fat in ob/ob mouse at 40 mg/kg/day, po after 4 weeks by hyperinsulinemic-euglycaemic clamp studies relative to control; format: functional, organism-based
Summary of the method: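 Ob/ob mice after 4 weeks of treatment, jugular catheterized 4 days earlier. Clamp with insulin at 12.5 mU kg⁻¹ min⁻¹, variable 25% glucose to hold basal glucose, and ³H-glucose at 0.1 μCi min⁻¹ with 2-¹⁴C-DG. Tissue uptake computed from the fitted plasma 2-¹⁴C-DG curve and tissue 2-¹⁴C-DG-6-phosphate content. n = 7 and 9.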

[16] = test system: Mus musculus; experiment: Decrease in Acaca expression in liver of ob/ob mouse at 40 mg/kg/day, po; format: functional, organism-based
Summary of the method: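 Liver from male ob/ob mice gavaged daily for 6 weeks from 8 weeks of age, n = 6 per group. mRNA measured by SYBR Green real-time PCR: 95 °C 4 min, then 50 cycles of 95 °C 15 s, 58 °C 30 s, 72 °C 30 s. Normalized to 18s rRNA.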

[17] = Reduction of TNF expression mouse aP2-/-R macrophage cells (re-expression of aP2) relative to control; format: functional, cell-based; summary of the method: as §3
[18] = Reduction of IL1-beta expressed in mouse aP2-/-R macrophage cells (re-expression of aP2) relative to control; format: functional, cell-based; summary of the method: as §3
[19] = test system: Mus musculus; experiment: Decrease in IL6 expression in ob/ob mouse adipose tissue at 40 mg/kg/day, po; format: functional, organism-based
[20] = test system: Mus musculus; experiment: Effect on free fatty acid level in 5-week old apoE-/- C57BL/6J mouse fed on western diet and administered with 15 mg/kg/day, po drug at 12 week in 12-18 week late intervention study; format: functional; summary of the method: as §2
[21] = test system: Macrophage; experiment: Increase in cholesterol efflux in mouse aP2+/+ macrophage cells at 25 uM relative to control; format: functional, cell-based; summary of the method: as §1
[22] = test system: Mus musculus; experiment: Attenuation of JNK1 activity in ob/ob mouse adipose tissue at 40 mg/kg/day, po; format: functional
Summary of the method: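 Adipose lysate from male ob/ob mice (oral gavage 6 weeks from 8 weeks of age) immunoprecipitated with JNK1 antibody and protein A beads. Beads incubated with 10 μCi ³²P γATP, 10 μM ATP and 5 μg c-jun fusion protein at 30 °C for 20 min, then Laemmli stop.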

[23] = test system: Mus musculus; experiment: Increase in insulin-stimulated AKT serine 473 phosphorylation in ob/ob mouse liver at 40 mg/kg/day, po relative to control; format: functional, organism-based
Summary of the method: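 Male ob/ob mice got 40 mg kg⁻¹ d⁻¹ by oral gavage or vehicle. After a 6 h fast under tribromoethanol anaesthesia, portal-vein insulin (2 IU kg⁻¹) or PBS was given. Liver was removed 3 min later, lysed and western-blotted for IRβ pTyr1162/1163 and AKT pSer473 against total IRβ and AKT, then quantified.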

[24] = test system: Mus musculus; experiment: Decrease in F4/80 (Emr1) expression in ob/ob mouse adipose tissue at 40 mg/kg/day, po; format: functional, organism-based

With `CCc1c(-c2ccccc2)c(-c2ccccc2)nn1-c1ccccc1-c1cccc(OCC(=O)O)c1` the Activity [1] was “Active”, the Activity [2] was “Active” and the Activity [3] was “inactive”. For the same compound, the Activity [4] was 2 mM, the Activity [5] was 3.55 mM and the Activity [6] was “Active”. For the same compound, the Activity [7] was “Active”, the Activity [8] was “Active” and the Activity [9] was 0.5 ng/mL. For the same compound, the Activity [10] was “Active”, the Activity [11] was 1465.3 mg/dL and the Activity [12] was 213.6 mg/dL. For the same compound, the Activity [13] was “Active”, the Activity [14] was “Active” and the Activity [15] was “Active”. For the same compound, the Activity [16] was “Active”, the Activity [17] was “Active” and the Activity [18] was “Active”. The Activity [19] was “Active”, the Activity [20] was 2.55 mM and the Activity [21] was “Active”. The Activity [22] was 40%, the Activity [23] was “Active” and the Activity [24] was “Active”.
